Laboratory results published in ChEMBL document CHEMBL1152517, “Isocombretastatins A: 1,1-diarylethenes as potent inhibitors of tubulin polymerization and cytotoxic compounds” (Bioorg Med Chem, 2009).

Assays:
HL-60 = assay: Cytotoxicity against human HL60 cells after 72 hrs by XTT assay; assay type: functional, cell-based; conditions: HL-60, 72 h
Summary of the method: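 Cells seeded per well (HeLa 1.5 × 10^3, HT-29 3 × 10^3, A-549 5 × 10^3, HL-60 3 × 10^3). Adherent lines attached for 24 h at 37 °C, 5% CO2. Compound exposure at various concentrations for 72 h. XTT/PMS reagent added, 4 h further incubation, formazan absorbance read at 490 nm (reference 655 nm). IC50 is concentration giving 50% proliferation inhibition. Mean of three independent experiments run in triplicate.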

A549 = assay: Cytotoxicity against human A549 cells after 72 hrs by XTT assay; assay type: functional, cell-based; conditions: A549, 72 h
HeLa = assay: Cytotoxicity against human HeLa cells after 72 hrs by XTT assay; assay type: functional, cell-based
HT-29 = assay: Cytotoxicity against human HT-29 cells after 72 hrs by XTT assay; assay type: functional, cell-based; conditions: HT-29, 72 h
Bos taurus [1] = organism: Bos taurus; assay: Inhibition of calf brain tubulin polymerization at 20 uM after 20 mins by turbidimetric method
Bos taurus [2] = organism: Bos taurus; assay: Inhibition of calf brain tubulin polymerization at 5 uM after 20 mins by turbidimetric method
[3] = Inhibition of calf brain tubulin polymerization after 20 mins by turbidimetric method; design: species or system Bos taurus
Summary of the method: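 Microtubule protein at 1.0 mg/mL in 0.1 M MES, 1 mM EGTA, 1 mM MgCl2, 1 mM β-ME, 1.5 mM GTP, pH 6.7, with 4% DMSO. Preincubated with ligand 30 min at 20 °C, then 10 min on ice. Assembly started by shift from 4 to 37 °C and followed by turbidity at 450 nm. IC50 read graphically as 50% inhibition at 20 min. At least two independent experiments using different protein preparations.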

Bos taurus [4] = organism: Bos taurus; assay: Inhibition of calf brain tubulin polymerization at 40 uM after 20 mins by turbidimetric method

SMILES | inhibition (Bos taurus [1]) [%] | inhibition (Bos taurus [2]) [%] | IC50 [3] [µM] | inhibition (Bos taurus [4]) [%] | IC50 (HL-60) [nM] | IC50 (A549) [nM] | IC50 (HeLa) [nM] | IC50 (HT-29) [nM]
C=C(c1ccc2c(ccn2CC)c1)c1ccc(OC)c(OC)c1OC | 34 |  |  |  |  | > 10000 | > 1000 | > 1000
COc1ccc(C(O)c2ccc3ccccc3c2)c(OC)c1OC (stereo not drawn) | 0 |  |  |  |  | > 10000 | > 10000 | > 10000
CCn1ccc2cc(C(=O)c3ccc(OC)c(OC)c3OC)ccc21 | 47 |  | 5.6 |  | > 1000 | > 10000 | 450 | > 1000
COc1ccc(C(=O)c2ccc3c(ccn3C)c2)c(OC)c1OC | 40 |  |  |  |  | 500 | 30 | 30
CCn1ccc2cc(C(O)c3cc(OC)c(OC)c(OC)c3)ccc21 (stereo not drawn) | 41 |  |  |  | < 1000 | > 10000 | < 1000 | > 10000
C=C(c1ccc2ccccc2c1)c1ccc(OC)c(OC)c1OC | 11 |  |  |  |  |  | 200 | > 10000
COc1ccc(/C=C\c2cc(OC)c(OC)c(OC)c2)cc1O [COMBRETASTATIN A4] |  |  | 3 |  | 2 |  |  | 
COc1cc(C(O)c2ccc3c(ccn3C)c2)cc(OC)c1OC (stereo not drawn) | 86 |  | 18 |  |  |  |  | 
COc1ccc(C(=O)c2ccc3ccccc3c2)c(OC)c1OC | 4 |  |  |  | 3300 | > 10000 |  | > 10000
COc1ccc(C(O)c2ccc3c(ccn3C)c2)c(OC)c1OC (stereo not drawn) | 9 |  |  |  |  | > 10000 | 2500 | 
COc1cccc2c1C(=O)c1c(O)c3c(c(O)c1C2=O)C[C@@](O)(C(=O)CO)C[C@@H]3O[C@H]1C[C@H](N)[C@H](O)[C@H](C)O1 [DOXORUBICIN] |  |  |  |  | 27 | 290 | 190 | 240
CCn1ccc2cc(C(O)c3ccc(OC)c(OC)c3OC)ccc21 (stereo not drawn) | 0 |  |  |  | > 10000 | > 10000 | < 1000 | > 10000

Second part, led by results:

inhibition (Bos taurus [1]) [%] | inhibition (Bos taurus [2]) [%] | IC50 [3] [µM] | inhibition (Bos taurus [4]) [%] | SMILES | IC50 (HL-60) [nM] | IC50 (A549) [nM] | IC50 (HeLa) [nM] | IC50 (HT-29) [nM]
20 |  |  |  | COc1ccc(C(=O)c2cc(OC)c(OC)c(OC)c2)cc1 | 270 | 3100 | 37 | 290
7 |  |  |  | COc1ccc(C(=O)c2ccc(OC)c(OC)c2OC)cc1 | 2000 | > 10000 | 1800 | 3100
 | 81 | 1.5 |  | COc1ccc(C(=O)c2cc(OC)c(OC)c(OC)c2)cc1N | 30 | 57 | 30 | 32
95 |  | 5.7 |  | CCn1ccc2cc(C(=O)c3cc(OC)c(OC)c(OC)c3)ccc21 |  |  |  | 34
12 |  |  |  | C=C(c1ccc(OC)c([N+](=O)[O-])c1)c1ccc(OC)c(OC)c1OC | 2600 | > 10000 | 32 | 2900
32 |  |  |  | C=C(c1ccc(OC)c(N)c1)c1ccc(OC)c(OC)c1OC | 230 | 2700 | 60 | 330
 |  | 7.9 | 98 | COc1cc(C(=O)c2ccc3c(ccn3C)c2)cc(OC)c1OC |  |  | 35 | 
94 |  | 2.5 |  | COc1ccc(C(=O)c2cc(OC)c(OC)c(OC)c2)cc1O [PHENSTATIN] | 31 | 290 |  | 1800
12 |  |  |  | COc1ccc(C(=O)c2cc(OC)c(OC)c(OC)c2)cc1[N+](=O)[O-] | 1800 | > 10000 | 2500 | 2900
83 |  | 6 |  | C=C(c1cc(OC)c(OC)c(OC)c1)c1ccc2c(ccn2CC)c1 |  |  | 17 | 35
86 |  | 12.2 |  | C=C(c1ccc(OC)c(O)c1)c1ccc(OC)c(OC)c1OC | 240 | 220 | 35 | 310
16 |  |  |  | C=C(c1ccc(OC)cc1)c1ccc(OC)c(OC)c1OC | 480 | > 10000 | 300 | 3200
 |  | 1.1 | 100 | COc1cc(C(=O)c2ccc3ccccc3c2)cc(OC)c1OC |  |  | 44 | 
82 |  | 15 |  | C=C(c1cc(OC)c(OC)c(OC)c1)c1ccc2ccccc2c1 | 910 | 360 | 300 | 250
 |  |  | 0 | COc1cc(C(O)c2ccc3ccccc3c2)cc(OC)c1OC (stereo not drawn) |  |  |  | 
